In ChEMBL document CHEMBL1138409, “Diaryl substituted pyrazoles as potent CCR2 receptor antagonists” (Bioorg Med Chem Lett, 2007):
Active and inactive are the calls of the source. The calls are words filed in the database; no cut-off is given here.

Experiments:
[1] = Oral bioavailability in Sprague-Dawley rat at 2 mg/kg; assay type: ADME, organism-based; details: in vivo
[2] = biological target: C-C chemokine receptor type 5 (Homo sapiens, UniProt P51681); assay: Inhibition of CCR5
[3] = Volume of distribution in Sprague-Dawley rat; assay type: ADME, organism-based; details: in vivo
[4] = Clearance in Sprague-Dawley rat at 1 mg/kg, iv and 2 mg/kg, po; assay type: ADME, organism-based; details: in vivo
[5] = Half life in Sprague-Dawley rat; assay type: ADME, organism-based; details: in vivo
[6] = biological target: T1, C-C chemokine receptor type 2 (Homo sapiens, UniProt P41597); assay: Displacement of 125I-hMCP1 from CCR2 expressed in human peripheral blood monocytes after 60 mins; assay type: cell-based
In short: (§1)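 Primary human blood monocytes, which express CCR2 endogenously, were incubated with 125I-hMCP-1 (2200 Ci/mmol) and the unlabeled compound. Incubation was 60 min at room temperature in 50 mM Hepes, 5 mM MgCl2 and 1 mM CaCl2, pH 7.4. Bound label was collected by filtration through PEI-presoaked GF/B filters and washed with 25 mM Hepes pH 7.5 containing 500 mM NaCl. Filters were then dried and counted by scintillation. Values are the mean of at least two experiments.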
Target sequence in this assay (P41597 whole entry): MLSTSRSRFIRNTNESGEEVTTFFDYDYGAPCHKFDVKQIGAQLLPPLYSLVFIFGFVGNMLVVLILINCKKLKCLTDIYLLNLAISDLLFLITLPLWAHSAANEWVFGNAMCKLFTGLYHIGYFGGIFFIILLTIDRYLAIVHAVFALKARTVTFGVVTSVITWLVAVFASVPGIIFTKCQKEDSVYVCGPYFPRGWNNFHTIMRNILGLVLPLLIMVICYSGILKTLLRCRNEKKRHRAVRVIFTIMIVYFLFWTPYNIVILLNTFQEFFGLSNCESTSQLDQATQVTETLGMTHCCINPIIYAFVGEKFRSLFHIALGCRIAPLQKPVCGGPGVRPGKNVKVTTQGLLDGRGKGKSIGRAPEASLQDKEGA

[7] = biological target: T1, C-C chemokine receptor type 2; assay: Displacement of 125I-hMCP1 from CCR2 expressed in human peripheral blood monocytes less than 10 uM after 60 mins; assay type: cell-based; in short: as §1
Target sequence in this assay (P41597 whole entry): as above

[8] = biological target: T1, C-C chemokine receptor type 2; assay: Displacement of 125I-hMCP1 from CCR2 expressed in human peripheral blood monocytes at 10 uM after 60 mins; assay type: cell-based
Target sequence in this assay (P41597 whole entry, looked up): as the sequence (P41597 whole entry) above

[9] = biological target: T1, C-C chemokine receptor type 2; assay: Displacement of 125I-hMCP1 from CCR2 expressed in human peripheral blood monocytes at 1 uM after 60 mins; assay type: cell-based
Target sequence in this assay (P41597 whole entry, looked up): as the sequence (P41597 whole entry) above

[10] = biological target: T1, C-C chemokine receptor type 2; assay: Antagonist activity against human CCR2 receptor assessed as inhibition of MCP1-induced migration of human peripheral blood monocytes at 300 nM; assay type: functional; design: scale not given: the % may be the effect or the level left
Target sequence in this assay (P41597 whole entry, looked up): as the sequence (P41597 whole entry) above

Sequence of C-C chemokine receptor type 5 (P51681 whole entry): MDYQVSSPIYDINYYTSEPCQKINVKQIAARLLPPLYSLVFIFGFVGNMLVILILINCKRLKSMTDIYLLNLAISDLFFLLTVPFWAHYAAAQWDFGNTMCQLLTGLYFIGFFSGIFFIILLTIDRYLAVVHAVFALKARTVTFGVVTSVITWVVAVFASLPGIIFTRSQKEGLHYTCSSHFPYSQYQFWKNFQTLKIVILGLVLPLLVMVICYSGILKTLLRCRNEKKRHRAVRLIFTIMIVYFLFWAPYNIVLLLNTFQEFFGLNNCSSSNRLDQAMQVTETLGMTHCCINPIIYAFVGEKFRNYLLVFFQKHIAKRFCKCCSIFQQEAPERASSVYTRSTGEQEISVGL

| IC50 [6] [nM] | Structure (SMILES) | other results |
| --- | --- | --- |
| 6470 | CCN(CC)CCCC(C)NC(=O)CCCc1cc(-c2cc(Cl)cc(Cl)c2)nn1-c1cc(C(F)(F)F)cc(C(F)(F)F)c1 (centres undefined) | – |
| 74 | CCN(CC)CCCC(CC(C)C)NC(=O)CCOc1cc(-c2cc(Cl)cc(Cl)c2)nn1-c1ccc2ccccc2c1 (centres undefined) | – |
| 168 | CCN(CC)CCCC(C)NC(=O)CCCc1cc(-c2cccc(Cl)c2)nn1-c1ccc2ccccc2c1 (centres undefined) | Activity [10]: 57% |
| 107 | CCC(C)CC(CCCN(CC)CC)NC(=O)CCOc1cc(-c2cc(Cl)cc(Cl)c2)nn1-c1ccc2ccccc2c1 (centres undefined) | – |
| 43 | COC(=O)[C@H](CCCNC(=N)N)NC(=O)CCNc1cc(-c2cc(Cl)cc(Cl)c2)nn1-c1ccc2ccccc2c1 | – |
| 207 | CCN(CC)CCCC(C)NC(=O)CCCc1cc(-c2cccc(C(F)(F)F)c2)nn1-c1ccc2ccccc2c1 (centres undefined) | – |
| 442 | CCN(CC)CCCC(C)NC(=O)CCCc1cc(-c2ccc(Cl)cc2)nn1-c1ccc2ccccc2c1 (centres undefined) | Activity [10]: inactive |
| 66 | CCN(CC)CCCC(C)NC(=O)CCOc1cc(-c2cc(Cl)cc(Cl)c2)nn1-c1ccc2ccccc2c1 (centres undefined) | – |
| 7600 | COC(=O)[C@H](CCCNC(=N)N)NC(=O)CCCOc1cc(-c2cc(Cl)cc(Cl)c2)nn1-c1ccc2ccccc2c1 | – |
| 221 | COC(=O)[C@H](CCCNC(=N)N)NC(=O)CCCc1cc(-c2cc(Cl)cc(Cl)c2)nn1-c1ccc2ccccc2c1 | bioavailability [1]: 0%; IC50 [2]: 63 nM; Vd [3]: 0.98 L/kg; clearance [4]: 8.3 mL/min/kg; half-life [5]: 2.49 h |

The next lines start with the compound.

| Structure (SMILES) | IC50 [6] [nM] | other results |
| --- | --- | --- |
| CCN(CC)CCCC(C)NC(=O)CCCc1cc(-c2cc(Cl)cc(Cl)c2)nn1-c1ccc2ccccc2c1 (centres undefined) | 108 | bioavailability [1]: 5%; IC50 [2]: 220 nM; Vd [3]: 13 L/kg; clearance [4]: 28.1 mL/min/kg; half-life [5]: 6.52 h |
| COC(=O)[C@H](CCCNC(=N)N)NCCCCc1cc(-c2cc(Cl)cc(Cl)c2)nn1-c1ccc2ccccc2c1 | – | IC50 [7]: Not Active |
| CCN(CC)CCCC(C)NC(=O)CCNc1cc(-c2cc(Cl)cc(Cl)c2)nn1-c1ccc2ccccc2c1 (centres undefined) | 30 | – |
| O=C(CCCc1cc(-c2cc(Cl)cc(Cl)c2)nn1-c1ccc2ccccc2c1)NCCCc1ccc2c(n1)NCCC2 | 9330 | – |
| CCN(CC)CCCC(C)NC(=O)CCCc1cc(-c2cc(Cl)cc(Cl)c2)nn1-c1ccccc1 (centres undefined) | – | Activity [8]: 69% |
| CCCCC(CCCN(CC)CC)NC(=O)CCOc1cc(-c2cc(Cl)cc(Cl)c2)nn1-c1ccc2ccccc2c1 (centres undefined) | – | Activity [9]: 52% |
| CN(C)CCCCNC(=O)CCCc1cc(-c2cc(Cl)cc(Cl)c2)nn1-c1ccc2ccccc2c1 | 1800 | – |
| COC(=O)[C@H](CCCNC(=N)N)NC(=O)c1cccc(-c2cc(-c3cc(Cl)cc(Cl)c3)nn2-c2ccc3ccccc3c2)c1 | – | IC50 [7]: Not Active |
| COC(=O)[C@H](CCCN=C(N)N)NC(=O)CCc1cc(-c2cc(Cl)cc(Cl)c2)nn1-c1ccc2ccccc2c1 | 4740 | – |
| CCN(CC)CCCC(C)NC(=O)CCCc1cc(-c2cc(C(F)(F)F)cc(C(F)(F)F)c2)nn1-c1ccc2ccccc2c1 (centres undefined) | 634 | – |
| CCN(CC)CCCC(NC(=O)CCOc1cc(-c2cc(Cl)cc(Cl)c2)nn1-c1ccc2ccccc2c1)C(C)C (centres undefined) | 6 | IC50 [2]: 1610 nM |
| CCN(CC)CCCC(C)NC(=O)CCCc1cc(-c2cccc(OC)c2)nn1-c1ccc2ccccc2c1 (centres undefined) | 2390 | – |
| COC(=O)[C@H](CCCNC(=N)N)NC(=O)CCOc1cc(-c2cc(Cl)cc(Cl)c2)nn1-c1ccc2ccccc2c1 | 62 | – |
| O=C(CCCc1cc(-c2cc(Cl)cc(Cl)c2)nn1-c1ccc2ccccc2c1)NCCCc1ccncc1 | 1120 | – |
| CCC(CCCN(CC)CC)NC(=O)CCOc1cc(-c2cc(Cl)cc(Cl)c2)nn1-c1ccc2ccccc2c1 (centres undefined) | 9 | – |
| CCN(CC)CCCCNC(=O)CCCc1cc(-c2cc(Cl)cc(Cl)c2)nn1-c1ccc2ccccc2c1 | 1230 | – |
| COC(=O)[C@H](Cc1c[nH]cn1)NC(=O)CCCc1cc(-c2cc(Cl)cc(Cl)c2)nn1-c1ccc2ccccc2c1 | 2840 | – |
| COC(=O)[C@H](CCCNC(=N)N)NC(=O)CC(=O)Nc1cc(-c2cc(Cl)cc(Cl)c2)nn1-c1ccc2ccccc2c1 | – | IC50 [7]: Not Active |
| CCN(CC)CCCC(C)NC(=O)CCCc1cc(-c2cccc(F)c2)nn1-c1ccc2ccccc2c1 (centres undefined) | 522 | – |
| CCN(CC)CCCC(C)NC(=O)CCCc1cc(-c2ccccc2Cl)nn1-c1ccc2ccccc2c1 (centres undefined) | – | Activity [8]: 69% |
| CCCC(CCCN(CC)CC)NC(=O)CCOc1cc(-c2cc(Cl)cc(Cl)c2)nn1-c1ccc2ccccc2c1 (centres undefined) | 44 | – |
